Data published in ChEMBL document CHEMBL1268917, “Synthesis and biological evaluation of radio-iodinated benzimidazoles as SPECT imaging agents for NR2B subtype of NMDA receptor” (Bioorg Med Chem, 2010).

Legend:
Format in all cases: ADME, organism-based
Liver [1] = test: Biodistribution in ddY mouse liver assessed per gram of tissue at 14.8 kBq, iv after 360 mins; conditions: in vivo, 6 h
Method in brief: (§1)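 Killed at set times after injection; organs and blood removed, weighed, gamma counted. Data as % injected dose per gram tissue, mean SD, n = 5–6.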

Kidney [2] = test: Biodistribution in ddY mouse kidney assessed per gram of tissue at 14.8 kBq, iv after 360 mins; conditions: in vivo, 6 h; method in brief: as §1
Intestine [3] = test: Biodistribution in ddY mouse intestine assessed per gram of tissue at 14.8 kBq, iv after 360 mins; conditions: in vivo, 6 h; method in brief: as §1
Stomach [4] = test: Biodistribution in ddY mouse stomach assessed per gram of tissue at 14.8 kBq, iv after 360 mins; conditions: in vivo, 6 h
Method in brief: (§2)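 Radioiodinated tracer (14.8 kBq) injected via tail vein into male ddY mice (6 weeks, 30–35 g). Organs removed at set times after injection, weighed and gamma-counted; uptake expressed as % injected dose per gram tissue, mean ± SD, n = 5–6.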

Spleen [5] = test: Biodistribution in ddY mouse spleen assessed per gram of tissue at 14.8 kBq, iv after 360 mins; conditions: in vivo, 6 h; method in brief: as §2
Pancreas [6] = test: Biodistribution in ddY mouse pancreas assessed per gram of tissue at 14.8 kBq, iv after 360 mins; conditions: in vivo, 6 h; method in brief: as §2
Heart [7] = test: Biodistribution in ddY mouse heart assessed per gram of tissue at 14.8 kBq, iv after 360 mins; conditions: in vivo, 6 h; method in brief: as §1
Lung [8] = test: Biodistribution in ddY mouse lung assessed per gram of tissue at 14.8 kBq, iv after 360 mins; conditions: in vivo, 6 h; method in brief: as §2
Brain [9] = test: Biodistribution in ddY mouse brain assessed per gram of tissue at 14.8 kBq, iv after 360 mins; conditions: in vivo, 6 h; method in brief: as §1
Liver [10] = test: Biodistribution in ddY mouse liver assessed per gram of tissue at 14.8 kBq, iv after 180 mins; conditions: in vivo, 3 h; method in brief: as §1
Kidney [11] = test: Biodistribution in ddY mouse kidney assessed per gram of tissue at 14.8 kBq, iv after 180 mins; conditions: in vivo, 3 h; method in brief: as §1
Intestine [12] = test: Biodistribution in ddY mouse intestine assessed per gram of tissue at 14.8 kBq, iv after 180 mins; conditions: in vivo, 3 h; method in brief: as §1
Stomach [13] = test: Biodistribution in ddY mouse stomach assessed per gram of tissue at 14.8 kBq, iv after 180 mins; conditions: in vivo, 3 h; method in brief: as §2
Spleen [14] = test: Biodistribution in ddY mouse spleen assessed per gram of tissue at 14.8 kBq, iv after 180 mins; conditions: in vivo, 3 h; method in brief: as §2
Pancreas [15] = test: Biodistribution in ddY mouse pancreas assessed per gram of tissue at 14.8 kBq, iv after 180 mins; conditions: in vivo, 3 h; method in brief: as §2
Heart [16] = test: Biodistribution in ddY mouse heart assessed per gram of tissue at 14.8 kBq, iv after 180 mins; conditions: in vivo, 3 h; method in brief: as §1
Lung [17] = test: Biodistribution in ddY mouse lung assessed per gram of tissue at 14.8 kBq, iv after 180 mins; conditions: in vivo, 3 h; method in brief: as §2
Brain [18] = test: Biodistribution in ddY mouse brain assessed per gram of tissue at 14.8 kBq, iv after 180 mins; conditions: in vivo, 3 h; method in brief: as §1
Blood [19] = test: Biodistribution in ddY mouse blood assessed per gram of tissue at 14.8 kBq, iv after 360 mins; conditions: in vivo, 6 h; method in brief: as §1
Blood [20] = test: Biodistribution in ddY mouse blood assessed per gram of tissue at 14.8 kBq, iv after 0.5 mins; conditions: in vivo; method in brief: as §1
Liver [21] = test: Biodistribution in ddY mouse liver assessed per gram of tissue at 14.8 kBq, iv after 0.5 mins; conditions: in vivo; method in brief: as §1
Kidney [22] = test: Biodistribution in ddY mouse kidney assessed per gram of tissue at 14.8 kBq, iv after 0.5 mins; conditions: in vivo; method in brief: as §1
Intestine [23] = test: Biodistribution in ddY mouse intestine assessed per gram of tissue at 14.8 kBq, iv after 0.5 mins; conditions: in vivo; method in brief: as §1
Stomach [24] = test: Biodistribution in ddY mouse stomach assessed per gram of tissue at 14.8 kBq, iv after 0.5 mins; conditions: in vivo; method in brief: as §2
Spleen [25] = test: Biodistribution in ddY mouse spleen assessed per gram of tissue at 14.8 kBq, iv after 0.5 mins; conditions: in vivo; method in brief: as §2
Pancreas [26] = test: Biodistribution in ddY mouse pancreas assessed per gram of tissue at 14.8 kBq, iv after 0.5 mins; conditions: in vivo; method in brief: as §2
Heart [27] = test: Biodistribution in ddY mouse heart assessed per gram of tissue at 14.8 kBq, iv after 0.5 mins; conditions: in vivo; method in brief: as §1
Lung [28] = test: Biodistribution in ddY mouse lung assessed per gram of tissue at 14.8 kBq, iv after 0.5 mins; conditions: in vivo; method in brief: as §2
Brain [29] = test: Biodistribution in ddY mouse brain assessed per gram of tissue at 14.8 kBq, iv after 0.5 mins; conditions: in vivo; method in brief: as §1
Blood [30] = test: Biodistribution in ddY mouse blood assessed per gram of tissue at 14.8 kBq, iv after 5 mins; conditions: in vivo; method in brief: as §1
Liver [31] = test: Biodistribution in ddY mouse liver assessed per gram of tissue at 14.8 kBq, iv after 5 mins; conditions: in vivo; method in brief: as §1
Kidney [32] = test: Biodistribution in ddY mouse kidney assessed per gram of tissue at 14.8 kBq, iv after 5 mins; conditions: in vivo; method in brief: as §1
Intestine [33] = test: Biodistribution in ddY mouse intestine assessed per gram of tissue at 14.8 kBq, iv after 5 mins; conditions: in vivo; method in brief: as §1
Stomach [34] = test: Biodistribution in ddY mouse stomach assessed per gram of tissue at 14.8 kBq, iv after 5 mins; conditions: in vivo; method in brief: as §2
Spleen [35] = test: Biodistribution in ddY mouse spleen assessed per gram of tissue at 14.8 kBq, iv after 5 mins; conditions: in vivo; method in brief: as §2
Pancreas [36] = test: Biodistribution in ddY mouse pancreas assessed per gram of tissue at 14.8 kBq, iv after 5 mins; conditions: in vivo; method in brief: as §2
Heart [37] = test: Biodistribution in ddY mouse heart assessed per gram of tissue at 14.8 kBq, iv after 5 mins; conditions: in vivo; method in brief: as §1
Lung [38] = test: Biodistribution in ddY mouse lung assessed per gram of tissue at 14.8 kBq, iv after 5 mins; conditions: in vivo; method in brief: as §2
Brain [39] = test: Biodistribution in ddY mouse brain assessed per gram of tissue at 14.8 kBq, iv after 5 mins; conditions: in vivo; method in brief: as §1
Blood [40] = test: Biodistribution in ddY mouse blood assessed per gram of tissue at 14.8 kBq, iv after 30 mins; conditions: in vivo, 0.5 h; method in brief: as §1
Liver [41] = test: Biodistribution in ddY mouse liver assessed per gram of tissue at 14.8 kBq, iv after 30 mins; conditions: in vivo, 0.5 h; method in brief: as §1
Kidney [42] = test: Biodistribution in ddY mouse kidney assessed per gram of tissue at 14.8 kBq, iv after 30 mins; conditions: in vivo, 0.5 h; method in brief: as §1
Intestine [43] = test: Biodistribution in ddY mouse intestine assessed per gram of tissue at 14.8 kBq, iv after 30 mins; conditions: in vivo, 0.5 h; method in brief: as §1
Stomach [44] = test: Biodistribution in ddY mouse stomach assessed per gram of tissue at 14.8 kBq, iv after 30 mins; conditions: in vivo, 0.5 h; method in brief: as §2
Spleen [45] = test: Biodistribution in ddY mouse spleen assessed per gram of tissue at 14.8 kBq, iv after 30 mins; conditions: in vivo, 0.5 h; method in brief: as §2
Pancreas [46] = test: Biodistribution in ddY mouse pancreas assessed per gram of tissue at 14.8 kBq, iv after 30 mins; conditions: in vivo, 0.5 h; method in brief: as §2
Heart [47] = test: Biodistribution in ddY mouse heart assessed per gram of tissue at 14.8 kBq, iv after 30 mins; conditions: in vivo, 0.5 h; method in brief: as §1
Lung [48] = test: Biodistribution in ddY mouse lung assessed per gram of tissue at 14.8 kBq, iv after 30 mins; conditions: in vivo, 0.5 h; method in brief: as §2
Brain [49] = test: Biodistribution in ddY mouse brain assessed per gram of tissue at 14.8 kBq, iv after 30 mins; conditions: in vivo, 0.5 h; method in brief: as §1
Blood [50] = test: Biodistribution in ddY mouse blood assessed per gram of tissue at 14.8 kBq, iv after 60 mins; conditions: in vivo, 1 h; method in brief: as §1
Liver [51] = test: Biodistribution in ddY mouse liver assessed per gram of tissue at 14.8 kBq, iv after 60 mins; conditions: in vivo, 1 h; method in brief: as §2
Kidney [52] = test: Biodistribution in ddY mouse kidney assessed per gram of tissue at 14.8 kBq, iv after 60 mins; conditions: in vivo, 1 h; method in brief: as §1
Intestine [53] = test: Biodistribution in ddY mouse intestine assessed per gram of tissue at 14.8 kBq, iv after 60 mins; conditions: in vivo, 1 h; method in brief: as §1
Stomach [54] = test: Biodistribution in ddY mouse stomach assessed per gram of tissue at 14.8 kBq, iv after 60 mins; conditions: in vivo, 1 h; method in brief: as §2
Spleen [55] = test: Biodistribution in ddY mouse spleen assessed per gram of tissue at 14.8 kBq, iv after 60 mins; conditions: in vivo, 1 h; method in brief: as §2
Pancreas [56] = test: Biodistribution in ddY mouse pancreas assessed per gram of tissue at 14.8 kBq, iv after 60 mins; conditions: in vivo, 1 h; method in brief: as §2
Heart [57] = test: Biodistribution in ddY mouse heart assessed per gram of tissue at 14.8 kBq, iv after 60 mins; conditions: in vivo, 1 h; method in brief: as §1
Lung [58] = test: Biodistribution in ddY mouse lung assessed per gram of tissue at 14.8 kBq, iv after 60 mins; conditions: in vivo, 1 h; method in brief: as §2
Brain [59] = test: Biodistribution in ddY mouse brain assessed per gram of tissue at 14.8 kBq, iv after 60 mins; conditions: in vivo, 1 h; method in brief: as §1
Blood [60] = test: Biodistribution in ddY mouse blood assessed per gram of tissue at 14.8 kBq, iv after 180 mins; conditions: in vivo, 3 h; method in brief: as §1

Drug uptake (Liver [1]): 10.93 % ID/g | Drug uptake (Kidney [2]): 10.51 % ID/g | Drug uptake (Intestine [3]): 6.49 % ID/g | Drug uptake (Stomach [4]): 3.56 % ID/g | Drug uptake (Spleen [5]): 1.6 % ID/g | Drug uptake (Pancreas [6]): 3.72 % ID/g | Drug uptake (Heart [7]): 3.62 % ID/g | Drug uptake (Lung [8]): 0.93 % ID/g | Drug uptake (Brain [9]): 0.47 % ID/g | Drug uptake (Liver [10]): 17.81 % ID/g | Drug uptake (Kidney [11]): 15.23 % ID/g | Drug uptake (Intestine [12]): 7.82 % ID/g | Drug uptake (Stomach [13]): 4.04 % ID/g | Drug uptake (Spleen [14]): 2.85 % ID/g | Drug uptake (Pancreas [15]): 5.39 % ID/g | Drug uptake (Heart [16]): 6.93 % ID/g | Drug uptake (Lung [17]): 1.61 % ID/g | Drug uptake (Brain [18]): 0.67 % ID/g | Drug uptake (Blood [19]): 0.36 % ID/g | Drug uptake (Blood [20]): 4.74 % ID/g | Drug uptake (Liver [21]): 4.6 % ID/g | Drug uptake (Kidney [22]): 3.26 % ID/g | Drug uptake (Intestine [23]): 0.55 % ID/g | Drug uptake (Stomach [24]): 0.42 % ID/g | Drug uptake (Spleen [25]): 0.9 % ID/g | Drug uptake (Pancreas [26]): 0.92 % ID/g | Drug uptake (Heart [27]): 9.07 % ID/g | Drug uptake (Lung [28]): 3.82 % ID/g | Drug uptake (Brain [29]): 0.32 % ID/g | Drug uptake (Blood [30]): 0.95 % ID/g | Drug uptake (Liver [31]): 19.35 % ID/g | Drug uptake (Kidney [32]): 10.99 % ID/g | Drug uptake (Intestine [33]): 1.58 % ID/g | Drug uptake (Stomach [34]): 1.28 % ID/g | Drug uptake (Spleen [35]): 3.19 % ID/g | Drug uptake (Pancreas [36]): 3.09 % ID/g | Drug uptake (Heart [37]): 5.83 % ID/g | Drug uptake (Lung [38]): 3.52 % ID/g | Drug uptake (Brain [39]): 0.44 % ID/g | Drug uptake (Blood [40]): 0.53 % ID/g | Drug uptake (Liver [41]): 16.67 % ID/g | Drug uptake (Kidney [42]): 8.79 % ID/g | Drug uptake (Intestine [43]): 3.07 % ID/g | Drug uptake (Stomach [44]): 2.24 % ID/g | Drug uptake (Spleen [45]): 2.91 % ID/g | Drug uptake (Pancreas [46]): 3.71 % ID/g | Drug uptake (Heart [47]): 4.29 % ID/g | Drug uptake (Lung [48]): 1.86 % ID/g | Drug uptake (Brain [49]): 0.5 % ID/g | Drug uptake (Blood [50]): 0.54 % ID/g | Drug uptake (Liver [51]): 13.74 % ID/g | Drug uptake (Kidney [52]): 8.52 % ID/g | Drug uptake (Intestine [53]): 3.79 % ID/g | Drug uptake (Stomach [54]): 2.4 % ID/g | Drug uptake (Spleen [55]): 2.78 % ID/g | Drug uptake (Pancreas [56]): 4.55 % ID/g | Drug uptake (Heart [57]): 4.35 % ID/g | Drug uptake (Lung [58]): 1.7 % ID/g | Drug uptake (Brain [59]): 0.52 % ID/g | Drug uptake (Blood [60]): 0.55 % ID/g
SMILES: CS(=O)(=O)Nc1ccc2nc(CN3CCC(Cc4ccc([125I])cc4)CC3)[nH]c2c1
